Assay results published in ChEMBL document CHEMBL1126773, “Synthesis, physicochemical properties, and biological evaluation of N-substituted 2-alkyl-3-hydroxy-4(1H)-pyridinones: orally active iron chelators with clinical potential” (J Med Chem, 1993).

Key:
[1] = Percentage of release of lactic dehydrogenase from rat hepatocytes; format: functional, Hepatocyte
Procedure, shortened: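 Primary rat hepatocytes were plated at 1 × 10⁶/dish, pulsed 17 h with human diferric ⁵⁹Fe-transferrin (100 µg/mL), washed, then exposed to chelators in triplicate. LDH was measured in the supernatant at 6 h.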

[2] = species on record: Rattus norvegicus; assay: Percentage of mobilization of iron in 2 hours from rat hepatocytes; format: functional, Hepatocyte
[3] = Logarithm of cumulative stability constant was determined
[4] = Partition coefficient (logD7.4); format: physicochemical; settings: octanol/water, pH 7.4
Procedure, shortened: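 Automated filter-probe partitioning between MOPS buffer (50 mM, pH 7.4) and octan-1-ol, each phase pre-equilibrated with the other and purged with nitrogen. UV absorbance was read until stable, then octanol was added in at least 10 aliquots. An estimate came from each addition, giving a mean and standard deviation.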

[5] = Acid dissociation constant (pKa2) was determined
[6] = Acid dissociation constant (pKa1) was determined; format: physicochemical; settings: for pKa: read-out: pKa1
Procedure, shortened: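 Simultaneous spectrophotometric/potentiometric titration of the ligand. Temperature held at 22.5 ± 0.1 °C, ionic strength 0.1 with KNO3. pKa values were obtained by global optimization across titrations at several ligand concentrations.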

[7] = species on record: Equus caballus; assay: Percentage of removal of iron from iron-protein-ferritin; format: functional; set-up: concentration or dose not given beside the values
Procedure, shortened: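 Horse spleen ferritin (iron cores equivalent to 450 μM) was incubated with chelator (5 mM) in HEPES (0.1 M, pH 7.2) at 37 °C for up to 36 h. Samples were ultrafiltered to separate the Fe(III) complex, and the filtrate absorbance was read (450 nm; concentrations from ε max).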

[8] = target: Serotransferrin (Homo sapiens) (UniProt P02787); assay: Percentage of removal of iron from iron-protein-transferrin; format: functional; set-up: concentration or dose not given beside the values
Serotransferrin (Homo sapiens), sequence (P02787 whole entry): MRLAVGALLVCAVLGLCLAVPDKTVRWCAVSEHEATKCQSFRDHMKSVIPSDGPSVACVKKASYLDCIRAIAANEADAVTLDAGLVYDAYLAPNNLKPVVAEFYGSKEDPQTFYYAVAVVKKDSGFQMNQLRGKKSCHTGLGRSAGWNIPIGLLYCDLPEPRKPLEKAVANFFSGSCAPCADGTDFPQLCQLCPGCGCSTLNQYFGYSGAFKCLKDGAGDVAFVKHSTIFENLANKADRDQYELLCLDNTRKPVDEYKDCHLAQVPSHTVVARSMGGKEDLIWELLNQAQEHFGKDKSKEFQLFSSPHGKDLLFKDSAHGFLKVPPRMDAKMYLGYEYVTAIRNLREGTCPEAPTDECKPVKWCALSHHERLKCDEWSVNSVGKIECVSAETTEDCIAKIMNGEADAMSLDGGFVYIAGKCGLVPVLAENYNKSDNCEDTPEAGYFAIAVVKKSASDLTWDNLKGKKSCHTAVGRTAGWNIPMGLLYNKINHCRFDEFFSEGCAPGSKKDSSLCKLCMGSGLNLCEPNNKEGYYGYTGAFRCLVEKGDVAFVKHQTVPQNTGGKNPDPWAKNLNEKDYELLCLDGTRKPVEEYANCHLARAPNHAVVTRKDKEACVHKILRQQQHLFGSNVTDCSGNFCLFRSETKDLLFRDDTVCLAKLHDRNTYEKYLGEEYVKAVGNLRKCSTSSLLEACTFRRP
Procedure, shortened: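 Human transferrin, Fe(III)-loaded (50 μM), was mixed with chelator (100 μM) in MOPS (0.05 M, pH 7.4, 25 °C) with 25 mM NaHCO3. Absorbance at 400–500 nm was scanned every 2 min for 10 min, then every 5 min up to 3 h.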

For O/N=C/c1ccccn1, the Activity [1] was 108%, the Activity [2] was 108% and the “Log beta3” value [3] was 30.
With CCn1ccc(=O)c(O)c1C the logD [4] was -0.31, the “Log beta3” value [3] was 37.7 and the pKa ([5]; pKa2) was 9.88. It also gave a pKa [6] of 3.65.
In the case of CCc1c(O)c(=O)ccn1C(C)C, the logD [4] is reported as 0.732.
Cc1c(O)c(=O)ccn1CCCCO showed a logD [4] of -0.742.
In the case of CCCNC(=O)CCn1ccc(=O)c(O)c1C, the logD [4] is reported as -0.396.
Compound CCCn1ccc(=O)c(O)c1CC has a logD [4] of 0.702.
Cc1c(O)c(=O)ccn1CCCN gave a logD [4] of -2.1.
CCN(C)C(=O)CCn1ccc(=O)c(O)c1C gave a logD [4] of -0.686.
Cc1c(O)c(=O)ccn1CCN gave a logD [4] of -1.55, an Activity [7] of 23% and an Activity [8] of 56%.
With CC(=O)NO [ACETOHYDROXAMIC ACID] the “Log beta3” value [3] was 28.3 and the pKa ([5]; pKa2) was 9.4.
In the case of CCCCCCn1ccc(=O)c(O)c1CC, the logD [4] is reported as 2.28.
For CCCn1ccc(=O)c(O)c1C, the Activity [1] was 105%, the Activity [2] was 252% and the “Log beta3” value [3] was 37.7. For the same compound, the pKa ([5]; pKa2) was 9.92, the pKa [6] was 3.62 and the Activity [7] was 28%. It also gave an Activity [8] of 52%.
In the case of Oc1ccncc1O, the pKa2 [5] is reported as 9.6, the pKa ([5]; pKa2) is reported as 9.01 and the pKa1 [6] is reported as 3.6. It also gave a pKa [6] of 3.34.
In the case of CCOCCCn1ccc(=O)c(O)c1CC, the logD [4] is reported as 0.716.
In the case of CCOCCCn1ccc(=O)c(O)c1C, the logD [4] is reported as 0.121 and the Activity [8] is reported as 49%.
CNC(=O)CCn1ccc(=O)c(O)c1C gave a logD [4] of -1.1.
For Oc1cccc2cccnc12 [OXYQUINOLINE], the Activity [1] was 260%, the Activity [2] was 110% and the “Log beta3” value [3] was 37.
Compound CCCCn1ccc(=O)c(O)c1CC has a logD [4] of 1.22.
With CCCCn1ccc(=O)c(O)c1C the logD [4] was 0.703, the pKa ([5]; pKa2) was 9.87 and the pKa [6] was 3.62. For the same compound, the Activity [8] was 52%.
With Cc1c(O)c(=O)ccn1C(C)C the logD [4] was 0.0492, the Activity [7] was 26% and the Activity [8] was 51%.
For CCn1cccc(O)c1=O, the Activity [1] was 102%, the Activity [2] was 115% and the “Log beta3” value [3] was 32.
COCC(C)n1ccc(=O)c(O)c1C (stereo not drawn) gave a logD [4] of -0.26.
Cc1c(O)c(=O)ccn1CCO gave a logD [4] of -1.1, an Activity [7] of 29% and an Activity [8] of 47%.
CCc1c(O)c(=O)ccn1C showed a logD [4] of -0.205.
For CCc1c(O)c(=O)ccn1CC, the logD [4] was 0.25.
Work on CCCCCCCCn1ccc(=O)c(O)c1C yielded a logD [4] of 2.88.
CCc1c(O)c(=O)ccn1CCO gave a logD [4] of -0.658.
Work on CCc1nccc(O)c1O yielded a logD [4] of 0.0453.
Compound Cc1c(O)c(=O)ccn1CCCC(=O)O has an Activity [7] of 12% and an Activity [8] of 53%.
Compound CCN(CC)C(=O)CCn1ccc(=O)c(O)c1C has a logD [4] of -0.361.
Work on Cc1c(O)c(=O)ccn1CCC(=O)NC(C)C yielded a logD [4] of -0.471.
With Cc1c(O)c(=O)ccn1C [DEFERIPRONE] the logD [4] was -0.77, the “Log beta3” value [3] was 37.2 and the Activity [7] was 34%. The Activity [8] was 54%.
Work on CC(=O)N(O)CCCCCNC(=O)CCC(=O)N(O)CCCCCNC(=O)CCC(=O)N(O)CCCCCN yielded an Activity [7] of 11% and an Activity [8] of 5%.
In the case of CCNC(=O)CCn1ccc(=O)c(O)c1C, the logD [4] is reported as -0.818.
For Cc1c(O)c(=O)ccn1CCCO, the logD [4] was -0.879.
In the case of CCc1c(O)c(=O)ccn1CCOC, the logD [4] is reported as 0.0414.
CCCCCCn1ccc(=O)c(O)c1C gave a logD [4] of 1.9.
For CCCCCn1ccc(=O)c(O)c1C, the logD [4] was 1.24.
In the case of Cc1c(O)c(=O)ccn1CCC(=O)N(C)C, the logD [4] is reported as -1.16.
COCCn1ccc(=O)c(O)c1C gave a logD [4] of -0.409, an Activity [7] of 28% and an Activity [8] of 55%.
With Cc1nccc(O)c1O the logD [4] was -0.495, the “Log beta3” value [3] was 37.2 and the pKa ([5]; pKa2) was 9.76. For the same compound, the pKa [6] was 3.7.
For Oc1ccccc1O [CATECHOL], the “Log beta3” value [3] was 44.9, the pKa [5] was 13.3 and the pKa [6] was 9.2.
